Reference: BindingDB's records for doi:10.1021/jm020545z (Amorepacific R&D Center, 2004)

Target: T1, Prostaglandin G/H synthase 1 (Mus musculus, UniProt P22437)
T1 sequence (P22437 whole entry): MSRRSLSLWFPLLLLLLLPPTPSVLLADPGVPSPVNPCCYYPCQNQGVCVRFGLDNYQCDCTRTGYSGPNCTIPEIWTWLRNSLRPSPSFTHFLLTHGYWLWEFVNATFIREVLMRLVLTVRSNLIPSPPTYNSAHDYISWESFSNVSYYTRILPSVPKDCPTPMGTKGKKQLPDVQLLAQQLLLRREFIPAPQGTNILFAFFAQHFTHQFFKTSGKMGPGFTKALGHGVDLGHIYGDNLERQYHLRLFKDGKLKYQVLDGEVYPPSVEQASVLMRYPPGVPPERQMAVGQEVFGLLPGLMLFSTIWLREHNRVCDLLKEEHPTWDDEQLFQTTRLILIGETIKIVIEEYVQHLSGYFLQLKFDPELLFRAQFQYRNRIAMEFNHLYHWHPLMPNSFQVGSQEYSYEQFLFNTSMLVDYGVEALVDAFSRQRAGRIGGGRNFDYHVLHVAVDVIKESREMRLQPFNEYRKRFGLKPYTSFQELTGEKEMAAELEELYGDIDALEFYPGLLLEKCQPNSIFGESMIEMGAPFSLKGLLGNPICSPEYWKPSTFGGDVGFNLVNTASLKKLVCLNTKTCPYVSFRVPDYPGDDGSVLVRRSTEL
Assay: In vitro inhibitory activity against prostaglandin G/H synthase 1 using mouse peritoneal macrophage method
Method in brief: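 Freshly harvested mouse peritoneal macrophages were the enzyme source. Cells were preincubated 10 min at 37 °C with inhibitor in DMSO, then stimulated with calcium ionophore A23187 for 10 min. The reaction was stopped with indomethacin in 0.1% BSA buffer and centrifuged, and supernatant TXB₂ was measured by ELISA.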

In the case of `CC1(C)OC(c2ccc(S(N)(=O)=O)cc2)=C(c2ccco2)C1=O`, the IC50 is reported as > 29.9 µM.
